In ChEMBL document CHEMBL1629579, “Correlating echinocandin MIC and kinetic inhibition of fks1 mutant glucan synthases for Candida albicans: implications for interpretive breakpoints” (Antimicrob Agents Chemother, 2009):
≈ marks a conversion by molar mass, not a printed value. Numbered stars: 1 amine (or outer) side, 2 acyl side, 3 side chain; on linkers, the order of the positions; unused ones are H or OH. Bridge positions count the residues as written; N and C are the ends. Square brackets hold non-standard residues; d marks the D form. Peptide text beside a SMILES is read from it. * marks the point of attachment. pTerphenylCO(4''-OnC5H11) = CCCCCOc1ccc(-c2ccc(-c3ccc(C(=O)*)cc3)cc2)cc1; Orn(4R-OH,5R-OH) = O=C([C@H](C[C@@H](O)[C@@H](O)N[*:3])N[*:1])[*:2]; hTyr(3S-OH,4S-OH) = N[C@H](C(=O)O)[C@H](O)[C@@H](O)c1ccc(O)cc1; Pro(3S-OH,4S-Me) = C[C@H]1CN[C@H](C(=O)O)[C@H]1O; Hyp = O=C(O)[C@@H]1C[C@@H](O)CN1

Assays:
[1] = system: Candida albicans; assay: Antimicrobial activity against Candida albicans SC5314 by M27-A3 method; type: functional
In short: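 Broth microdilution per CLSI M27-A3 in RPMI 1640, with and without 50% human serum, in triplicate. C. krusei ATCC 6258 and C. parapsilosis ATCC 22019 served as quality-control strains. MIC reported as arithmetic mean of three repetitions on separate days.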

[2] = system: Candida albicans; assay: Antimicrobial activity against Candida albicans 1002 by M27-A3 method in presence of 50% human serum; type: functional
In short: (§1)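 Broth microdilution per CLSI M27-A3 in RPMI 1640, done in triplicate on three separate days. Each strain was tested with and without 50% human serum. C. krusei ATCC 6258 and C. parapsilosis ATCC 22019 served as QC strains. Arithmetic means are reported, and geometric means were used for comparison.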

[3] = system: Candida albicans; assay: Antimicrobial activity against Candida albicans 3107 by M27-A3 method; type: functional; in short: as §1
[4] = system: Candida albicans; assay: Antimicrobial activity against Candida albicans 2762 harboring FKS1 T1922C mutant gene and FKS1 hotspot1 F641S mutant gene by M27-A3 method; type: functional; in short: as §1
[5] = system: Candida albicans; assay: Antimicrobial activity against Candida albicans 2762 harboring FKS1 T1922C mutant gene and FKS1 hotspot1 F641S mutant gene by M27-A3 method in presence of 50% human serum; type: functional; in short: as §1
[6] = system: Candida albicans; assay: Antimicrobial activity against Candida albicans 205 harboring FKS1 T1933C mutant gene and FKS1 hotspot1 S645P mutant gene by M27-A3 method; type: functional; in short: as §1
[7] = system: Candida albicans; assay: Antimicrobial activity against Candida albicans 205 harboring FKS1 T1933C mutant gene and FKS1 hotspot1 S645P mutant gene by M27-A3 method in presence of 50% human serum; type: functional; in short: as §1
[8] = system: Candida albicans; assay: Antimicrobial activity against Candida albicans 89 harboring FKS1 C1934A mutant gene and FKS1 hotspot1 S645Y mutant gene by M27-A3 method in presence of 50% human serum; type: functional; in short: as §1
[9] = system: Candida albicans; assay: Antimicrobial activity against Candida albicans 149 harboring FKS1 G1942T mutant gene and FKS1 hotspot1 D648Y mutant gene by M27-A3 method; type: functional; in short: as §1
[10] = system: Candida albicans; assay: Antimicrobial activity against Candida albicans 122 harboring FKS1 C1946A mutant gene and FKS1 hotspot1 P649H mutant gene by M27-A3 method; type: functional; in short: as §1
[11] = system: Candida albicans; assay: Antimicrobial activity against Candida albicans 122 harboring FKS1 C1946A mutant gene and FKS1 hotspot1 P649H mutant gene by M27-A3 method in presence of 50% human serum; type: functional; in short: as §1
[12] = system: Candida albicans; assay: Antimicrobial activity against Candida albicans 121 harboring FKS1 G4082A mutant gene and FKS1 hotspot2 R1361H mutant gene by M27-A3 method; type: functional; in short: as §1
[13] = system: Candida albicans; assay: Antimicrobial activity against Candida albicans 194 harboring FKS1 C1934T/G4082R mutant gene and FKS1 hotspot1 S645F mutant gene and FKS1 hotspot2 R1361R/H mutant gene by M27-A3 method; type: functional; in short: as §1
[14] = system: Candida albicans; assay: Antimicrobial activity against Candida albicans 90 harboring FKS1 G4082R mutant gene and FKS1 hotspot2 R1361R/H mutant gene by M27-A3 method; type: functional; in short: as §1
[15] = system: Candida albicans; assay: Antimicrobial activity against Candida albicans A15 harboring FKS1 T1933Y mutant gene and FKS1 hotspot1 S645S/P mutant gene by M27-A3 method in presence of 50% human serum; type: functional; in short: as §1
[16] = system: Candida albicans; assay: Antimicrobial activity against Candida albicans A15-10 harboring FKS1 T1933C mutant gene and FKS1 hotspot1 S645P mutant by M27-A3 method in presence of 50% human serum; type: functional; in short: as §1
[17] = Inhibition of Candida albicans 36082 1,3-beta-D-glucan synthase subunit FKS1p
In short: (§2)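 Enzyme is product-entrapped 1,3-β-D-glucan synthase, enriched from membranes of each strain grown at 37°C with shaking in YPD broth to early stationary phase. Filtration polymerization assay uses [3H]UDPG, started by adding enzyme and run 60 min at 25°C. Echinocandins are added as serial dilutions, with 1% DMSO controls for anidulafungin. IC50 is from a variable-slope sigmoidal fit; values are triplicate arithmetic means.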

[18] = Inhibition of Candida albicans 1002 1,3-beta-D-glucan synthase subunit FKS1p
In short: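 Product-entrapped glucan synthase from YPD-grown cells (37°C, early stationary phase) in a filtration polymerization assay with [3H]UDPG. Echinocandin serial dilutions were added, with 1% DMSO in controls for anidulafungin. Reactions were started with enzyme, run 60 min at 25°C and stopped on ice. IC50 came from a variable-slope sigmoidal fit, in triplicate.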

[19] = Inhibition of Candida albicans 3107 1,3-beta-D-glucan synthase subunit FKS1p; in short: as §2
[20] = Inhibition of Candida albicans 5415 1,3-beta-D-glucan synthase subunit FKS1p T1933C mutant; in short: as §2
[21] = Inhibition of Candida albicans 85 1,3-beta-D-glucan synthase subunit FKS1p C1934T mutant; in short: as §2
[22] = Inhibition of Candida albicans 149 1,3-beta-D-glucan synthase subunit FKS1p G1942T mutant; in short: as §2
[23] = system: Candida albicans SC5314; assay: Activity at Candida albicans SC5314 1,3-beta-D-glucan synthase subunit FKS1p
In short: (§3)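 Glucan synthase from cells grown at 37°C with vigorous shaking to early stationary phase in YPD. Membrane enzyme enriched by product entrapment. Serial echinocandin dilutions; ANF controls held 1% DMSO. Reaction started by adding enzyme, run 60 min at 25°C in a filtration polymerization assay, stopped on ice. IC50 from a variable-slope sigmoidal fit; means of three repetitions on separate days.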

[24] = system: Candida albicans; assay: Activity at Candida albicans 3795 1,3-beta-D-glucan synthase subunit FKS1p; in short: as §3
[25] = system: Candida albicans; assay: Activity at Candida albicans 119 1,3-beta-D-glucan synthase subunit FKS1p T1921C mutant
In short: (§4)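 Product-entrapped 1,3-β-D-glucan synthase from cells grown in YPD at 37°C to early stationary phase. Wells held 50 mM HEPES pH 7.5, 10% glycerol, 1.5 mg/ml BSA, 25 mM KF, 1 mM EDTA, 25 μM GTP-γ-S, 1 μg enzyme and [3H]UDPG (0.015–2 mM). Reactions ran 60 min at 25°C. Vmax and Km came from Lineweaver-Burke plots, in triplicate.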

[26] = system: Candida albicans; assay: Activity at Candida albicans 177 1,3-beta-D-glucan synthase subunit FKS1p T1922C mutant; in short: as §4
[27] = system: Candida albicans; assay: Activity at Candida albicans 85 1,3-beta-D-glucan synthase subunit FKS1p C1934T mutant; in short: as §4
[28] = system: Candida albicans; assay: Activity at Candida albicans 121 1,3-beta-D-glucan synthase subunit FKS1p G4082A mutant; in short: as §4
[29] = system: Candida albicans; assay: Activity at Candida albicans A15-10 1,3-beta-D-glucan synthase subunit FKS1p T1933C mutant

SMILES: CCCCCOc1ccc(-c2ccc(-c3ccc(C(=O)N[C@H]4C[C@@H](O)[C@@H](O)NC(=O)[C@@H]5[C@@H](O)[C@@H](C)CN5C(=O)[C@H]([C@@H](C)O)NC(=O)[C@H]([C@H](O)[C@@H](O)c5ccc(O)cc5)NC(=O)[C@@H]5C[C@@H](O)CN5C(=O)[C@H]([C@@H](C)O)NC4=O)cc3)cc2)cc1 [ANIDULAFUNGIN] ({pTerphenylCO(4''-OnC5H11)}-[Orn(4R-OH,5R-OH)]T[Hyp][hTyr(3S-OH,4S-OH)]T[Pro(3S-OH,4S-Me)]; lactam 1-C)
- MIC [1]: 0.08 µg/mL (≈ 0.0702 µM)
- MIC [2]: 0.44 µg/mL
- MIC [3]: 0.03 µg/mL (≈ 0.0263 µM)
- MIC [4]: 1 µg/mL (≈ 0.877 µM)
- MIC [5]: 4 µg/mL
- MIC [6]: 1.33 µg/mL (≈ 1.17 µM)
- MIC [7]: 8 µg/mL
- MIC [8]: 8 µg/mL
- MIC [9]: 0.83 µg/mL (≈ 0.728 µM)
- MIC [10]: 0.67 µg/mL (≈ 0.588 µM)
- MIC [11]: 8 µg/mL
- MIC [12]: 0.25 µg/mL (≈ 0.219 µM)
- MIC [13]: 4 µg/mL (≈ 3.51 µM)
- MIC [14]: 0.25 µg/mL (≈ 0.219 µM)
- MIC [15]: 2 µg/mL
- MIC [16]: 8 µg/mL
- IC50 [17]: 0.00151 µg/mL (≈ 0.00132 µM)
- Ki [17]: 0.00143 µg/mL (≈ 0.00125 µM)
- IC50 [18]: 0.00796 µg/mL (≈ 0.00698 µM)
- Ki [18]: 0.00239 µg/mL (≈ 0.0021 µM)
- IC50 [19]: 0.00312 µg/mL (≈ 0.00274 µM)
- Ki [19]: 0.00167 µg/mL (≈ 0.00146 µM)
- IC50 [20]: 1.152 µg/mL (≈ 1.01 µM)
- Ki [20]: 4.15411 µg/mL (≈ 3.64 µM)
- IC50 [21]: 0.787 µg/mL (≈ 0.69 µM)
- Ki [21]: 0.44593 µg/mL (≈ 0.391 µM)
- IC50 [22]: 0.0933 µg/mL (≈ 0.0818 µM)
- Ki [22]: 0.17055 µg/mL (≈ 0.15 µM)
- Km [23]: 125 µM
- Vmax [23]: 6.72 nmol/min
- Km [24]: 88 µM
- Vmax [24]: 6.63 nmol/min
- Km [25]: 54 µM
- Vmax [25]: 2.54 nmol/min
- Km [26]: 50 µM
- Vmax [26]: 4.4 nmol/min
- Km [27]: 25 µM
- Vmax [27]: 1.83 nmol/min
- Km [28]: 129 µM
- Vmax [28]: 4.41 nmol/min
- Km [29]: 91 µM
- Vmax [29]: 3.26 nmol/min
